Results pooled from the literature.
Lines come from different studies, so protocols differ.
Target: Alpha-2B adrenergic receptor (ADRA2B, Homo sapiens, UniProt P18089)
Concentration: 10 µM
One construct used (P18089 1-450): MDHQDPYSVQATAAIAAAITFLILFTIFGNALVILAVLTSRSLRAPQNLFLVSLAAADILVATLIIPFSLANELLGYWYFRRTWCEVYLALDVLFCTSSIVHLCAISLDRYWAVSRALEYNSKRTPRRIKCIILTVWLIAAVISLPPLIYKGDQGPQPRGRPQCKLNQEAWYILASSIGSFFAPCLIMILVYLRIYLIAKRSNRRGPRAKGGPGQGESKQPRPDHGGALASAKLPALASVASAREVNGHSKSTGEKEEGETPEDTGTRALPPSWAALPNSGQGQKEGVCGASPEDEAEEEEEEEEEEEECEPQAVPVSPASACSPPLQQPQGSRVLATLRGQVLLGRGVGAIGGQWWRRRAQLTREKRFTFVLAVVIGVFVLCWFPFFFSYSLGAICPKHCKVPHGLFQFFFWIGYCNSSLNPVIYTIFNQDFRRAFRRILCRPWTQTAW

Structure (SMILES)	test	inhibition [%]
O=C1c2ccccc2C(=O)N1CC#Cc1ccc2c(c1)C=C([N+](=O)[O-])C(C(F)(F)F)O2 (stereo not drawn)	ligand displacement, radioligand	70
N#Cc1cc(Cn2c(N3CCCC3)nc3ccccc32)ccc1F	ligand displacement	18.7
CCN(CC)c1ccc(C2Nc3ccc(C(=O)c4ccccc4)cc3NC3=C2C(=O)CC(C)(C)C3)cc1 (stereo not drawn)	ligand displacement, radioligand	-8
O=[N+]([O-])C1=Cc2cc(I)ccc2OC1C(F)(F)F (stereo not drawn)	ligand displacement, radioligand	66
Oc1cccc(Nc2nc(-c3ccc(F)cc3F)cs2)c1	cell-free assay	-29.7
CN(C)C(=O)Cn1cc(-c2nc(C3(c4ccc(-c5cnc(N)nc5)cc4)CC3)no2)cn1	cell-free assay	-3.57
COc1cc(NC(C)=O)c(Cl)cc1C(=O)Nc1nccs1	cell-free assay	-12.7
CCCNc1nc2ccccc2n1Cc1ccc(Cl)cc1	ligand displacement	83
O=C(NNS(=O)(=O)c1ccccc1F)c1cc(F)cc(-c2ccccn2)c1	cell-free assay	-3.78
